FN deposit inh = inhibitors of fibronectin matrix deposition, primary screen, AH1F cells, Alexa488-fibronectin fluorescence, plate reader; 0.086% of 350,000 active; inhibition, % at 12.6 µM; AH1F fibroblasts, overnight;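 active = mean inhibition across replicates of 30% or more, regardless of how many single replicates reach that level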;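 note: positive control wells lacked labelled fibronectin entirely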
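test system = AH1F fibroblasts assembling fluorescent fibronectin matrix | quantity = 10000 AH1F cells per well | buffer or medium = DMEM plus 2% serum, read in PBS | doses = single dose, pinned | incubation = 1 h cell attachment, overnight exposure to compound and label | detection = fluorescence at 485 nm excitation, 525 nm emission | read-out basis = inhibition from reduced deposited-fibronectin fluorescence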
PDI inh = inhibitors of human PDI, primary screen, biochemical, turbidity, single point, plate reader | Protein disulfide-isomerase (Homo sapiens), P07237 | PDI insulin aggregation turbidity, A650, 90 min | inhibition, % at 10 µM | 0.052% of 350,000 active | AID 588391, 2011;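 active = mean inhibition across replicates of 30% or more, whatever share of single replicates reach that level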
Target sequence (P07237 whole entry, looked up): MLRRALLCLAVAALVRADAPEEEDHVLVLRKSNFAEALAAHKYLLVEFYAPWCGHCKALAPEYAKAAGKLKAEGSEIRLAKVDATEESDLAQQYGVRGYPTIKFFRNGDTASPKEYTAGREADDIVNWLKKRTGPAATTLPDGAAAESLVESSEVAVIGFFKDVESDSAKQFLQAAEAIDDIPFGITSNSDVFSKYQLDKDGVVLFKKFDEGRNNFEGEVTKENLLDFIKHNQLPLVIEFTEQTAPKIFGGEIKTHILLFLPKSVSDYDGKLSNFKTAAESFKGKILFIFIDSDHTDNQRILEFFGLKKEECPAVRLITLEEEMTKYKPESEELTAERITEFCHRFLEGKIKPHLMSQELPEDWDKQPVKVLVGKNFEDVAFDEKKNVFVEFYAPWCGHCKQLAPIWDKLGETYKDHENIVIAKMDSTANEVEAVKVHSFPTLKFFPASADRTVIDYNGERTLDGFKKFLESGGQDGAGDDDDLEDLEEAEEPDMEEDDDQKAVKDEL
ARNT-TACC3 inh = disruptors of ARNT/TACC3 protein interaction, primary screen, biochemical, AlphaScreen, single concentration. 0.66% of 390,000 active. inhibition, % at 9.99 µM. AlphaScreen His-ARNT PAS-B/GST-TACC3 binding, luminescence; TACC3 fragment carries E629A point mutation. Transforming acidic coiled-coil-containing protein 3 (Homo sapiens), Q9Y6A5;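 active = mean inhibition of replicates at least 50% and at least half of replicates each reaching 50%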;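 note: 0% = complete ARNT plus TACC3 wells and 100% = ARNT alone without TACC3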
AF4-AF9 inh = inhibitors of AF4 peptide binding to AF9, primary screen, biochemical, AlphaScreen, biotin-AF4 peptide, FLAG-AF9, single point; Protein AF-9 (Homo sapiens), P42568; inhibition, % at 10 µM; 0.47% of 350,000 active; AID 651704, 2012;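 active = every replicate reaching a set inhibition limit, whatever the replicate mean, cut at about 25% in these data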;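 note: 0% = plate neutral control median and 100% = total signal loss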
FGF22 binding = binders of human FGF22 protein, primary screen, FGF22 synaptogenesis inhibitor project, biophysical, thermal shift, single point. AID 651658, 2012. recombinant FGF22 thermal shift, SYPRO orange fluorescence; percent of sucrose octasulfate shift, DMSO zero. Fibroblast growth factor 22 (Homo sapiens), Q9HCT0. 1.5% of 340,000 active. activity (Tm shift, normalised), % at 9.99 µM;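 active = mean Tm shift, scaled 0 neutral to 100 positive control, at about 1.3% or above, every replicate too, limit read from the data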
Target sequence (Q9HCT0 whole entry, looked up): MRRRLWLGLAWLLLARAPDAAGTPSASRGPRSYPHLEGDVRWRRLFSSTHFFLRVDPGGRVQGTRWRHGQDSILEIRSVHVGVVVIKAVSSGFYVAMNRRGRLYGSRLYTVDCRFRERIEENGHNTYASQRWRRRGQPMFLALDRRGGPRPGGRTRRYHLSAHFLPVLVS
ERp5 inh = inhibitors of ERp5-driven insulin aggregation, primary screen, biochemical, turbidity, absorbance 650 nm, single point; Protein disulfide-isomerase A6 (Homo sapiens), Q15084; 90 min; inhibition, % at 9.99 µM; 0.05% of 350,000 active; AID 651711, 2012;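 active = mean replicate inhibition above about 25%, with every replicate also reaching it, limit read from the data, passing the limit was not always enough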
ARNT Alpha ctr-1 = AlphaScreen signal interference compounds, dose response, artefact control for ARNT-TACC3 interaction inhibitor project, biochemical, luminescence, cherry-pick; shares compounds with ARNT-TACC3 inh; His-ARNT PASB-GST AlphaScreen artifact counter-screen; AC50, µM (titrated, usually from 68 µM), inactives show at the top dose activity change, negative = signal decrease; 50% of 1,200 active; AID 651705, 2012;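 active = every separate test run was called active for a drop in luminescence, with AC50 within twice the top valid dose, actives reach about 71 µM in these data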
ARNT Alpha ctr-2 = AlphaScreen signal interference by compounds, dose response, artefact control for ARNT/TACC3 disruptor project, biochemical, dual-tagged ARNT, dry powder. Dual-tagged His-ARNT PASB-GST AlphaScreen artifact counter-screen. AC50, µM. 70% of 45 active. shares compounds with ARNT-TACC3 inh;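 active = luminescence drop, with half-maximal potency fitted within twice the sample's top valid dose, cut at about 70 µM in these data; inactive = the rest, including signal moving the wrong way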
* hit, by the source's call; x = no result given; [ ] = dose if it differs, or a comment. Shown are actives, neighbours in structure and some others; about 2.1% of the full set was active somewhere.

SMILES	FN deposit inh	PDI inh	ARNT-TACC3 inh	AF4-AF9 inh	FGF22 binding	ERp5 inh	ARNT Alpha ctr-1	others
Oc1ccc(/C=N/Nc2ncc(Br)cn2)c(O)c1	14	3	57*	x	x	x	30µM*
COc1cccc(CNC(=O)CSc2ccc(-c3ccccn3)nn2)c1	-5	9	66*	-4	0	6	61µM*
Cc1noc(C)c1NC(=O)N(C)C[C@@H]1Oc2c(NC(=O)c3ccc(-c4nccs4)cc3)cccc2C(=O)N([C@@H](C)CO)C[C@@H]1C	-5	x	-7	-4	0	-7	x
CN(Cc1ccccc1)CC(O)COc1ccc(CNCc2nccn2C)cc1 (stereo not given)	-7	2	63*	15	0	-4	-16%
C[C@H](CO)N1C[C@H](C)[C@@H](CN(C)Cc2ccncc2)Oc2ccc(NC(=O)Nc3ccc4c(c3)OCO4)cc2CC1=O	x	x	2	12	0	5	x
O=C(NC[C@H]1[C@H](c2ccccc2)[C@H](CO)N1Cc1ccccn1)C1CCC1	-5	x	38*	x	x	x	-14%[42 µM]
CC(C)C(=O)NC(c1ccco1)c1ccc2cccnc2c1O (stereo not given)	x	7	53*	x	x	x	29µM*	ARNT Alpha ctr-2=9.4*
C(=N\Nc1ncnc2nc[nH]c12)/c1cccs1	-1	2	51*	-1	43*	-6	-14%
C#CCOCCOCCOCCNc1nc(N2CCN(C(=O)Cn3cc(CCCCN)nn3)CC2)nc(N2CCN(C(=O)[C@H](CCCCN)n3cc(CCCC)nn3)CC2)n1	2	4	32*	13	0	-7	4%
CCOc1ccccc1NC(=O)CN(c1ccc(OC)cc1)S(=O)(=O)c1c(C)[nH]c(=O)[nH]c1=O	5	-11	55*	0	0	-2	29µM*
COc1ccccc1CNC(=O)C[C@@H]1C=C[C@H](NC(=O)CN(C)C)[C@H](CO)O1	x	x	8	0	0	-2	x
CCN(CC(=O)NCc1cccs1)CC(=O)Nc1cccc(S(N)(=O)=O)c1	-2	-6	26*	-5	0	1	3%
O=C(Cc1ccccn1)N[C@@H]1CC[C@H](CCn2cc(-c3ccc(F)cc3)nn2)O[C@H]1CO	1	x	x	0	x	-6	x
CCn1c(-c2cccs2)nc2ccccc21	x	3	0	x	x	x	x
O=C(CCN1CCCCC1)NCC[C@H]1CC[C@@H](NS(=O)(=O)c2cccc(Cl)c2)[C@H](CO)O1	-6	x	-4	-1	0	3	x
CN=c1scc(-c2ccc([N+](=O)[O-])cc2)n1/N=C/c1ccco1	3	5	-2	6	0	4	x
CCN(Cc1ccccc1)C(=O)CSc1ccccc1C(=O)O	1	-5	-12	-1	42	3	x
O=C(NCCCn1ccnc1)C(=O)NCC1OCCN1S(=O)(=O)c1ccc(F)cc1 (stereo not given)	5	x	58*	-1	0	10	32µM*
COc1cc(CCNc2ccc3nnc(-c4ccccc4)n3n2)cc(OC)c1OC	5	-13	56*	1	0	0	68µM*
C[C@H]1c2cccc(O)c2C(O)=C2C(=O)[C@]3(O)C(O)=C(C(N)=O)C(=O)[C@@H](N(C)C)C3[C@@H](O)C21 (stereo not given in full)	-12	-2	36*	7	0	2	-10%
COc1ccc(CSc2nc(C)[nH]c2[N+](=O)[O-])cc1[N+](=O)[O-]	6	-8	x	x	0	3	x
Oc1c(CN2CCOCC2)ccc2ccccc12	x	2	-2	3	-1	2	x
Cc1ncc(CO)c(/C=N/NC(=O)c2ccoc2C)c1O	3	-3	x	2	0	5	x
CC(C)NC(=O)Nc1ccc2c(c1)CC(=O)N([C@H](C)CO)C[C@H](C)[C@H](CN(C)Cc1ccc(Cl)c(Cl)c1)O2	x	x	1	-4	0	-2	x
O=C(Cc1ccccc1)NC(c1ccco1)c1c(O)ccc2ccccc12 (stereo not given)	-4	-14	1	7	0	-2	x
SMILES	FN deposit inh	PDI inh	ARNT-TACC3 inh	AF4-AF9 inh	FGF22 binding	ERp5 inh	ARNT Alpha ctr-1	others
NS(=O)(=O)c1ccc(CCNC(=O)COC(=O)c2ccc([N+](=O)[O-])o2)cc1	3	11	71*	-6	0	-1	-10%
CS(=O)(=O)Nc1ccc2c(c1)[C@@H]1C[C@@H](CC(=O)NCc3ccncc3)O[C@@H](CO)[C@@H]1O2	x	x	3	1	0	-3	x
COC(=O)c1[nH]c2cc(OC)c(OC)cc2c1NC(=O)Oc1ccccc1	x	0	35*	x	x	x	-8%
COc1ccc(C#Cc2ccc3c(c2)[C@@H]2[C@@H](CCN2C(=O)C2CCCC2)[C@H](CO)N3)cc1	4	x	x	12	x	-10	x
COc1cc(/C=N/NC(=O)CCN2CCN(c3ccccc3)CC2)cc(OC)c1OC	x	5	38*	-1	0	4	56µM*
O=C(Cc1ccccn1)N1CC(=O)N2[C@H](CO)[C@H](c3ccc(-c4ccc(F)cc4)cc3)[C@H]2C1	x	x	x	1	x	0	x
O=C(NCCCn1ccnc1)C(F)(F)C(F)(F)C(=O)NCCCn1ccnc1	-3	2	51*	x	x	x	-18%
O=S(=O)(N[C@H]1CC[C@@H](CCn2cc(-c3ccccn3)nn2)O[C@H]1CO)c1cccc(F)c1	-11	x	88*	0	0	-1	39µM*
CO[C@@H]1CN(C)C(=O)c2cc(NS(=O)(=O)CC(F)(F)F)ccc2OC[C@@H](C)N(C(=O)c2ccc3c(c2)OCO3)C[C@@H]1C	2	x	51*	0	0	13	22µM*
C[C@@H]1CN([C@H](C)CO)C(=O)c2cc(NS(=O)(=O)c3cn(C)cn3)ccc2O[C@H]1CN(C)Cc1ccc(C(=O)Nc2ccccc2N)cc1	x	x	-4	-1	0	0	x
CCCCCc1ccc(OCCCC[n+]2ccccc2)c(CCCCC)c1	x	15	x	x	x	x	x
O=c1[nH][nH]c(=O)c2nc(Nc3ccccc3)ncc12	5	-6	69*	0	0	-3	-17%
CC(=O)N(C)C[C@@H]1Oc2cc(-c3ccc(F)cc3)ccc2S(=O)(=O)N([C@H](C)CO)C[C@@H]1C	x	x	-27	0	0	-6	x
O=C(C[C@H]1CC[C@H](NC(=O)Cc2ccccn2)[C@@H](CO)O1)NCCc1ccncc1	-1	x	5	1	0	1	x
